Data reported in ChEMBL document CHEMBL1139757, “Synthesis and evaluation of water-soluble docetaxel prodrugs-docetaxel esters of malic acid” (Bioorg Med Chem, 2007).
In brackets after ≈: the same amount, converted by molar mass.

Tests used:
A549 = experiment: Cytotoxicity against human A549 cells by MTT assay; type: functional, cell-based
How it was run: (§1)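 Cells exposed to compound for 48 h. MTT then added (final 0.5 mg/ml in RPMI-1640) for a further 4 h at 37 °C. Formazan dissolved in DMSO and absorbance read at 570 nm. IC50 for 50% inhibition of viability derived by dose–effect analysis. Three replicate wells per point, each experiment run in triplicate.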

Homo sapiens = species on record: Homo sapiens; experiment: Stability in human plasma
[1] = Stability in PBS buffer at pH 7.4 after 48 hrs; type: physicochemical
[2] = Solubility in water; type: physicochemical
How it was run: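 Compound suspended in water to 2 mg/mL, sonicated 15 min, then centrifuged at 13,000 rpm for 10 min. Supernatant quantified by reverse-phase HPLC with UV detection at 227 nm, taking extinction coefficients of prodrug and docetaxel as equal. Values are means of three experiments.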

KB = experiment: Cytotoxicity against human KB cells by MTT assay; type: functional, cell-based; how it was run: as §1
K562 = experiment: Cytotoxicity against human K562 cells by MTT assay; type: functional, cell-based; how it was run: as §1
MCF7 = experiment: Cytotoxicity against human MCF7 cells by MTT assay; type: functional, cell-based; how it was run: as §1
H22 = experiment: Antitumor activity against mouse H22 cells xenografted ICR mouse assessed as tumor growth inhibition at 10 mg/kg, ip once daily after 7 days; type: functional; details: 168 h, route intraperitoneal
How it was run: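 Male ICR mice implanted s.c. in the armpit with H22 hepatoma cells (5 × 10⁶ per animal). Dosing began 24 h after implantation: ip once daily for 7 consecutive days at 5, 10 or 20 mg/kg. Saline served as negative control (20 mice), 10 mice per treated group. Tumors excised and weighed at day 8. Inhibition = (C − T)/C × 100 from mean tumor weights.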

SMILES	half-life (Homo sapiens) [h]	half-life [1] [h]	solubility [2] [µg/mL]	IC50 (A549) [µg/mL]	IC50 (KB) [µg/mL]	IC50 (K562) [µg/mL]	IC50 (MCF7) [µg/mL]	inhibition in vivo at 10 mg/kg (H22) [%]
CC(=O)O[C@@]12CO[C@@H]1C[C@H](O)[C@@]1(C)C(=O)[C@H](O)C3=C(C)[C@@H](OC(=O)[C@H](OC(=O)CC(O)C(=O)O)[C@@H](NC(=O)OC(C)(C)C)c4ccccc4)C[C@@](O)([C@@H](OC(=O)c4ccccc4)[C@H]21)C3(C)C (some centres undefined)	4	> 48	470 (≈ 509 µM)	> 50	3.5 (≈ 3.79 µM)	9.5 (≈ 10.3 µM)	39.2 (≈ 42.4 µM)	
CC(=O)O[C@@]12CO[C@@H]1C[C@H](O)[C@@]1(C)C(=O)[C@H](O)C3=C(C)[C@@H](OC(=O)[C@H](OC(=O)C[C@@H](O)C(=O)O)[C@@H](NC(=O)OC(C)(C)C)c4ccccc4)C[C@@](O)([C@@H](OC(=O)c4ccccc4)[C@H]21)C3(C)C	4	> 48	470 (≈ 509 µM)	> 50	> 50	0.85 (≈ 0.92 µM)	> 50	
CC(=O)O[C@@]12CO[C@@H]1C[C@H](O)[C@@]1(C)C(=O)[C@H](O)C3=C(C)[C@@H](OC(=O)[C@H](OC(=O)C[C@H](O)C(=O)O)[C@@H](NC(=O)OC(C)(C)C)c4ccccc4)C[C@@](O)([C@@H](OC(=O)c4ccccc4)[C@H]21)C3(C)C	4	> 48	470 (≈ 509 µM)	> 50	> 50	3.9 (≈ 4.22 µM)	> 50	
CC(=O)O[C@@]12CO[C@@H]1C[C@H](OC(=O)CC(O)C(=O)O)[C@@]1(C)C(=O)[C@H](O)C3=C(C)[C@@H](OC(=O)[C@H](O)[C@@H](NC(=O)OC(C)(C)C)c4ccccc4)C[C@@](O)([C@@H](OC(=O)c4ccccc4)[C@H]21)C3(C)C (mixture of isomers)		> 48	430	> 50	> 50	0.069	> 50	
CC(=O)O[C@@]12CO[C@@H]1C[C@H](OC(=O)CC(O)C(=O)O)[C@@]1(C)C(=O)[C@H](OC(=O)CC(O)C(=O)O)C3=C(C)[C@@H](OC(=O)[C@H](OC(=O)CC(O)C(=O)O)[C@@H](NC(=O)OC(C)(C)C)c4ccccc4)C[C@@](O)([C@@H](OC(=O)c4ccccc4)[C@H]21)C3(C)C (mixture of isomers)		> 48	550	> 50	> 50	17	> 50	
CC(=O)O[C@@]12CO[C@@H]1C[C@H](O)[C@@]1(C)C(=O)[C@H](O)C3=C(C)[C@@H](OC(=O)[C@H](O)[C@@H](NC(=O)OC(C)(C)C)c4ccccc4)C[C@@](O)([C@@H](OC(=O)c4ccccc4)[C@H]21)C3(C)C.O.O.O [DOCETAXEL]				1.4	11.6	6.9	3.3	46.3

Now from value to compound, other results behind:

half-life (Homo sapiens) [h]	half-life [1] [h]	solubility [2] [µg/mL]	SMILES	IC50 (A549) [µg/mL]	IC50 (KB) [µg/mL]	IC50 (K562) [µg/mL]	IC50 (MCF7) [µg/mL]	inhibition in vivo at 10 mg/kg (H22) [%]
3	> 24	620	CC(=O)O[C@@]12CO[C@@H]1C[C@H](O)[C@@]1(C)C(=O)[C@H](O)C3=C(C)[C@@H](OC(=O)[C@H](OC(=O)C[C@@H](O)C(=O)[O-])[C@@H](NC(=O)OC(C)(C)C)c4ccccc4)C[C@@](O)([C@@H](OC(=O)c4ccccc4)[C@H]21)C3(C)C.[Na+]	> 50	> 50	18.8	> 50	
3	> 24	620	CC(=O)O[C@@]12CO[C@@H]1C[C@H](O)[C@@]1(C)C(=O)[C@H](O)C3=C(C)[C@@H](OC(=O)[C@H](OC(=O)C[C@H](O)C(=O)[O-])[C@@H](NC(=O)OC(C)(C)C)c4ccccc4)C[C@@](O)([C@@H](OC(=O)c4ccccc4)[C@H]21)C3(C)C.[Na+]	> 50	> 50	38.1	> 50	
3	> 24	620	CC(=O)O[C@@]12CO[C@@H]1C[C@H](O)[C@@]1(C)C(=O)[C@H](O)C3=C(C)[C@@H](OC(=O)[C@H](OC(=O)CC(O)C(=O)[O-])[C@@H](NC(=O)OC(C)(C)C)c4ccccc4)C[C@@](O)([C@@H](OC(=O)c4ccccc4)[C@H]21)C3(C)C.[Na+] (mixture of isomers)	3.5	0.45	1.5	3.6	
